Source: ChEMBL document CHEMBL2346563, “A series of nonsecosteroidal vitamin D receptor agonists for osteoporosis therapy” (Bioorg Med Chem, 2013)

Columns and labels:
[1] = tested on: Rattus norvegicus; assay: Toxicity in ovariectomized immatured Sprague-Dawley rat osteoporosis model assessed as effect on serum calcium level at 320 ng/kg, po once daily for 5 times per week for 4 weeks relative to control; assay type: organism-based; details: in vivo, 0.00032 mg/kg, 672 h
Summary of the method: (§1)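 Ovariectomized female 8-week-old Sprague–Dawley rats, n = 6 per group. Oral dosing five times per week for 4 weeks in medium-chain triglyceride (1 mL/kg). Vehicle-treated OVX and sham rats served as controls. Abdominal aortic blood drawn under ether 24 h after the last dose; serum calcium measured by autoanalyzer. ΔCa (%) = (treated − vehicle)/vehicle × 100. Mean ± SE.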

[2] = tested on: Rattus norvegicus; assay: Toxicity in ovariectomized immatured Sprague-Dawley rat osteoporosis model assessed as effect on serum calcium level at 80 ng/kg, po once daily for 5 times per week for 4 weeks relative to control; assay type: organism-based; details: in vivo, 8e-05 mg/kg, 672 h; summary of the method: as §1
[3] = tested on: Rattus norvegicus; assay: Toxicity in ovariectomized immatured Sprague-Dawley rat osteoporosis model assessed as effect on serum calcium level at 20 ng/kg, po once daily for 5 times per week for 4 weeks relative to control; assay type: organism-based; details: in vivo, 2e-05 mg/kg, 672 h; summary of the method: as §1
[4] = tested on: Rattus norvegicus; assay: Prevention of bone mineral density loss in ovariectomized immatured Sprague-Dawley rat osteoporosis model at 320 ng/kg, po once daily for 5 times per week for 4 weeks relative to control; assay type: functional
Summary of the method: (§2)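 Female 8-week-old Sprague–Dawley (Crj: CD (SD)) rats, ovariectomized or sham-operated, n = 6 per group. From one day after surgery, oral dosing five times per week for 4 weeks; vehicle was medium-chain triglyceride at 1 mL/kg. Distal femur BMD read by dual-energy X-ray absorptiometry 24 h after the last dose. ΔBMD (%) = (treated − vehicle)/(sham − vehicle) × 100. Mean ± SE.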

[5] = tested on: Rattus norvegicus; assay: Prevention of bone mineral density loss in ovariectomized immatured Sprague-Dawley rat osteoporosis model at 80 ng/kg, po once daily for 5 times per week for 4 weeks relative to control; assay type: functional; summary of the method: as §2
[6] = tested on: Rattus norvegicus; assay: Prevention of bone mineral density loss in ovariectomized immatured Sprague-Dawley rat osteoporosis model at 20 ng/kg, po once daily for 5 times per week for 4 weeks relative to control; assay type: functional; summary of the method: as §2
[7] = tested on: Rattus norvegicus; assay: Prevention of bone mineral density loss in ovariectomized immatured Sprague-Dawley rat osteoporosis model administered orally once daily for 5 times per week for 4 weeks; assay type: functional, organism-based; summary of the method: as §2
[8] = tested on: Rattus norvegicus; assay: Toxicity in ovariectomized matured Sprague-Dawley rat osteoporosis model assessed as effect on serum calcium level at 12 ng/kg, po once daily for 5 times per week for 4 weeks relative to control; assay type: organism-based; details: in vivo, 1.2e-05 mg/kg, 672 h
Summary of the method: (§3)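 Female 8-month-old Sprague–Dawley rats, ovariectomized or sham-operated, n = 8 per group. Starting one day post-surgery, oral dosing at 0.75–12 ng/kg, five times per week for 4 weeks; vehicle was MCT at 1 mL/kg. At 24 h after the last dose, aortic blood was taken for serum calcium by autoanalyzer. Distal femur and lumbar spine BMD measured by DXA.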

[9] = tested on: Rattus norvegicus; assay: Toxicity in ovariectomized matured Sprague-Dawley rat osteoporosis model assessed as effect on serum calcium level at 0.75 to 6 ng/kg, po once daily for 5 times per week for 4 weeks relative to control; assay type: organism-based; details: in vivo, 672 h; summary of the method: as §3
[10] = tested on: Rattus norvegicus; assay: Prevention of bone mineral density loss in distal femur of ovariectomized matured po dosed Sprague-Dawley rat osteoporosis model administered once daily for 5 times per week for 4 weeks; assay type: functional, organism-based; summary of the method: as §3
[11] = Mean residence time in Sprague-Dawley rat at 100 ug/kg, po; assay type: ADME, organism-based; details: in vivo, 0.1 mg/kg
Summary of the method: (§4)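 Male Sprague–Dawley rats, 8 weeks old, fed, n = 3 per route. Single 100 µg/kg dose, iv in ethanol/Tween20/saline (10:2:88) or po in ethanol/MCT (1:9). Blood taken from the jugular vein and centrifuged to plasma. Drug extracted with diethyl ether and quantified by LC-MS/MS. Bioavailability given as F (%).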

[12] = AUC (infinity) in Sprague-Dawley rat at 100 ug/kg, po; assay type: ADME, organism-based; set-up: dose 100 ug/kg, time infinity, route oral; details: plasma, 0.1 mg/kg; summary of the method: as §4
[13] = Half life in Sprague-Dawley rat at 100 ug/kg, po; assay type: ADME, organism-based; details: in vivo, 0.1 mg/kg; summary of the method: as §4
[14] = Cmax in Sprague-Dawley rat at 100 ug/kg, po; assay type: ADME, organism-based; set-up: dose 100 ug/kg, route oral; details: in vivo, 0.1 mg/kg; summary of the method: as §4
[15] = Oral bioavailability in Sprague-Dawley rat at 100 ug/kg; assay type: ADME, organism-based; details: in vivo, 0.1 mg/kg; summary of the method: as §4
[16] = Volume of distribution at steady state in Sprague-Dawley rat at 100 ug/kg, iv; assay type: ADME, organism-based; details: in vivo, 0.1 mg/kg, read-out: Vdss; summary of the method: as §4
[17] = Total clearance in Sprague-Dawley rat at 100 ug/kg, iv; assay type: ADME, organism-based; details: in vivo, 0.1 mg/kg; summary of the method: as §4
[18] = Mean residence time in Sprague-Dawley rat at 100 ug/kg, iv; assay type: ADME, organism-based; details: in vivo, 0.1 mg/kg; summary of the method: as §4
[19] = AUC (infinity) in Sprague-Dawley rat at 100 ug/kg, iv; assay type: ADME, organism-based; set-up: dose 100 ug/kg, time infinity, route intravenous; details: plasma, 0.1 mg/kg; summary of the method: as §4
[20] = Half life in Sprague-Dawley rat at 100 ug/kg, iv; assay type: ADME, organism-based; details: in vivo, 0.1 mg/kg; summary of the method: as §4
[21] = tested on: Rattus norvegicus; assay: Toxicity in ovariectomized immatured Sprague-Dawley rat osteoporosis model assessed as effect on serum calcium level at 40 ng/kg, po once daily for 5 times per week for 4 weeks relative to control; assay type: organism-based; details: in vivo, 4e-05 mg/kg, 672 h; summary of the method: as §1
[22] = tested on: Rattus norvegicus; assay: Toxicity in ovariectomized immatured Sprague-Dawley rat osteoporosis model assessed as effect on serum calcium level at 10 ng/kg, po once daily for 5 times per week for 4 weeks relative to control; assay type: organism-based; details: in vivo, 1e-05 mg/kg, 672 h; summary of the method: as §1
[23] = tested on: Rattus norvegicus; assay: Prevention of bone mineral density loss in ovariectomized immatured Sprague-Dawley rat osteoporosis model at 40 ng/kg, po once daily for 5 times per week for 4 weeks relative to control; assay type: functional; summary of the method: as §2
[24] = tested on: Rattus norvegicus; assay: Prevention of bone mineral density loss in ovariectomized immatured Sprague-Dawley rat osteoporosis model at 10 ng/kg, po once daily for 5 times per week for 4 weeks relative to control; assay type: functional; summary of the method: as §2
[25] = Genotoxicity in micronucleus (unknown origin) by micronucleus assay
[26] = tested on: Salmonella typhimurium; assay: Genotoxicity in Salmonella typhimurium by Ames test; assay type: toxicity, organism-based; details: salmonella enterica subsp. enterica serovar typhimurium
[27] = tested on: Rattus norvegicus; assay: Toxicity in ovariectomized matured Sprague-Dawley rat osteoporosis model assessed as effect on body weight at 0.75 to 12 ng/kg, po once daily for 5 times per week for 4 weeks; assay type: organism-based; details: in vivo, 672 h
[28] = tested on: Rattus norvegicus; assay: Toxicity in ovariectomized immatured Sprague-Dawley rat osteoporosis model assessed as effect on serum calcium level at 50 ng/kg, po once daily for 5 times per week for 4 weeks relative to control; assay type: organism-based; details: in vivo, 5e-05 mg/kg, 672 h; summary of the method: as §1
[29] = tested on: Rattus norvegicus; assay: Toxicity in ovariectomized immatured Sprague-Dawley rat osteoporosis model assessed as effect on serum calcium level at 25 ng/kg, po once daily for 5 times per week for 4 weeks relative to control; assay type: organism-based; details: in vivo, 2.5e-05 mg/kg, 672 h; summary of the method: as §1
[30] = tested on: Rattus norvegicus; assay: Prevention of bone mineral density loss in ovariectomized immatured Sprague-Dawley rat osteoporosis model at 50 ng/kg, po once daily for 5 times per week for 4 weeks relative to control; assay type: functional; summary of the method: as §2
[31] = tested on: Rattus norvegicus; assay: Prevention of bone mineral density loss in ovariectomized immatured Sprague-Dawley rat osteoporosis model at 25 ng/kg, po once daily for 5 times per week for 4 weeks relative to control; assay type: functional; summary of the method: as §2
[32] = tested on: Rattus norvegicus; assay: Toxicity in ovariectomized immatured Sprague-Dawley rat osteoporosis model assessed as effect on serum calcium level at 30 ng/kg, po once daily for 5 times per week for 4 weeks relative to control; assay type: organism-based; details: in vivo, 3e-05 mg/kg, 672 h; summary of the method: as §1
[33] = tested on: Rattus norvegicus; assay: Prevention of bone mineral density loss in ovariectomized immatured Sprague-Dawley rat osteoporosis model at 30 ng/kg, po once daily for 5 times per week for 4 weeks relative to control; assay type: functional; summary of the method: as §2

With `C=C1/C(=C\C=C2/CCC[C@]3(C)[C@@H]([C@H](C)CCCC(C)(C)O)CC[C@@H]23)C[C@@H](O)C[C@@H]1O` [CALCITRIOL] the Activity [1] was 5.1%, the Activity [2] was 2.5% and the Activity [3] was 2.5%. It also gave an Activity [4] of 58%, an Activity [5] of 53% and an Activity [6] of 4%.

For `CCC(CC)(c1ccc(/C=C/C(O)(C(F)(F)F)C(F)(F)F)c(C)c1)c1ccc(-c2ccc(CC(=O)O)c(F)c2)c(C)c1`, the Activity [7] was “Dose-dependent effect”.

In the case of `CCC(O)(/C=C/c1ccc(C(CC)(CC)c2ccc(-c3ccc(CC(=O)O)cn3)c(C)c2)cc1C)CC`, the Activity [8] was “Toxic”, the Activity [9] was “Non-toxic” and the Activity [10] was “Dose-dependent effect”. It also gave an MRT [11] of 28.3 h, an AUC(0-inf) [12] of 1650 ng·h/mL and a half-life [13] of 17.6 h. The Cmax [14] was 54 ng/mL, the bioavailability [15] was 95.1% and the Vd [16] was 0.99 L/kg. The clearance [17] was 1.51 mL/min/kg, the MRT [18] was 11.2 h and the AUC(0-inf) [19] was 1130 ng·h/mL. It also gave a half-life [20] of 8.5 h, an Activity [21] of 8.4% and an Activity [22] of -2.9%. It also gave an Activity [3] of 2.2%, an Activity [23] of 198% and an Activity [24] of 122%. For the same molecule, the Activity [6] was 172%, the Activity [25] was “Non-toxic” and the Activity [26] was “Non-toxic”. For the same molecule, the Activity [27] was “Non-toxic”.

In the case of `CCC(O)(/C=C/c1ccc(C(CC)(CC)c2ccc(-c3ccc(CC(=O)O)cc3)c(C)c2)cc1C)CC`, the Activity [28] was 8.7%, the Activity [29] was 0.7% and the Activity [30] was 81%. For the same molecule, the Activity [31] was 42% and the Activity [7] was “Dose-dependent effect”.

For `CCC(CC)(c1ccc(/C=C/C(O)(C(F)(F)F)C(F)(F)F)c(C)c1)c1ccc(-c2ccc(CC(=O)O)cc2)c(C)c1`, the Activity [32] was 6.9%, the Activity [22] was 0.6% and the Activity [33] was 89%. For the same molecule, the Activity [24] was 47% and the Activity [7] was “Dose-dependent effect”.
